In data set [1] the test system is U-87 MG. Description: Cytotoxicity against human U87 cells assessed as cell viability at 5 uM after 72 hrs by MTT assay relative to control. It counts as functional, U-87MG ATCC. The settings on record: read-out: Activity. In a few lines:
(§1)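 Cells grown in DMEM with 10% heat-inactivated FCS and penicillin/streptomycin at 37 °C, 5% CO2, and used in log phase. Seeded in 96-well plates and exposed to compounds at 5 μM and 1.5 μM for 72 h. MTT added, formazan dissolved in DMSO, OD read at 570 nm, and survival rate calculated. Average of at least three independent experiments.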
For orientation: Tetrazolium dyes change colour on reduction, which living cells bring about.

Data set [2] has as its system HeLa. Briefly: Cytotoxicity against human HeLa cells assessed as cell viability at 5 uM after 72 hrs by MTT assay relative to control. As to conditions: read-out: Activity. Format: functional. Summed up: as §1
For data set [3], the system named is HeLa. Description: Cytotoxicity against human HeLa cells assessed as cell viability at 1.5 uM after 72 hrs by MTT assay relative to control. It counts as functional. As to conditions: read-out: Activity. Summed up: as §1
A short description of data set [4]: Cytotoxicity against human KBV cells assessed as cell viability at 5 uM after 72 hrs by MTT assay relative to control. Format: functional. The settings on record: read-out: Activity. Summed up: as §1
A short description of data set [5]: Cytotoxicity against human KBV cells assessed as cell viability at 1.5 uM after 72 hrs by MTT assay relative to control. Format: functional. The settings on record: read-out: Activity. Summed up:
as §1

For data set [6], the system named is U-87 MG. Briefly: Cytotoxicity against human U87 cells assessed as cell viability at 1.5 uM after 72 hrs by MTT assay relative to control. The settings on record: read-out: Activity. It counts as functional, U-87MG ATCC. Summed up:
as §1

The subject of the next data set is Staphylococcus aureus. Description: Antibacterial activity against Staphylococcus aureus. Format: functional.
In data set [7] the test system is MKN-45. Briefly: Cytotoxicity against human MKN45 cells assessed as cell viability at 5 uM after 72 hrs by MTT assay relative to control. It counts as functional. The settings on record: MKN-45, 72 h, read-out: Activity. In a few lines: as §1
Data set [8] deals with MKN-45. Briefly: Cytotoxicity against human MKN45 cells assessed as cell viability at 1.5 uM after 72 hrs by MTT assay relative to control. Format: functional. The settings on record: MKN-45, 72 h, read-out: Activity. Summed up: as §1
Data set [9] in a line: Cytotoxicity against HEK293 cells assessed as reduction in cell viability after 72 hrs by MTT assay. Format: cell-based. The settings on record: human.
Data set [10] in a line: Cytotoxicity against human JHH7 cells assessed as reduction in cell viability after 72 hrs by MTT assay. As to conditions: JHH7, 72 h. It counts as functional, cell-based.
Data set [11] has as its system HeLa. Briefly: Induction of apoptosis in human HeLa cells assessed as increase in early apoptotic cells at 2 uM after 24 hrs by TUNEL staining based fluorescence microscopic analysis. Format: functional, cell-based. In a few lines:
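HeLa cells seeded at 2×10^4 cells/well on cover slips and grown 24 h, then treated at 2 μM for 24 h. Fixed, permeabilized, and incubated with TUNEL reaction mixture (labeling enzyme plus labeled dUTP) at 37 °C for 1 h. DAPI counterstain, and TUNEL-positive cells viewed by fluorescence microscopy.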

Data set [12] concerns MKN-45. Description: Cytotoxicity against human MKN45 cells assessed as reduction in cell viability after 72 hrs by MTT assay. It counts as functional, cell-based. As to conditions: MKN-45, 72 h.
Data set [13] deals with HeLa. Briefly: Cytotoxicity against human HeLa cells assessed as reduction in cell viability after 72 hrs by MTT assay. It counts as functional, cell-based.
Data set [14] is described as follows: Cytotoxicity against human KBV cells assessed as reduction in cell viability after 72 hrs by MTT assay. It counts as functional, cell-based.
The subject of data set [15] is HeLa. Briefly: Inhibition of protein synthesis in human HeLa cells assessed as decrease in puromycin-incorporated neo-synthesized proteins at 5 uM preincubated for 2 hrs followed by puromycin addition and measured after 10 mins by chemiluminescence assay. It counts as functional, cell-based. In a few lines:
(§2)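 HeLa cells at 70-80% confluence treated with compound for 2 h (range 1-10 μM), then pulsed with 10 μg/mL puromycin for 10 min. After ice-cold PBS washes, lysates run on SDS-PAGE and immunoblotted with anti-puromycin antibody (1:100, overnight, 4 °C) and HRP anti-mouse IgG. Read by enhanced chemiluminescence.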

Data set [16] relates to HeLa. Briefly: Induction of apoptosis in human HeLa cells assessed as increase in ratio of sub-G0 to G1 phase at 5 uM after 48 to 72 hrs by propidium iodide staining based FACS analysis. Format: functional, cell-based. A general note: In flow cytometry, cells or beads pass a laser one at a time.
The subject of data set [17] is U-87 MG. Description: Cytotoxicity against human U87 cells assessed as reduction in cell viability after 72 hrs by MTT assay. Format: functional, cell-based, U-87MG ATCC.
The nature of data set [18]: Toxicity in BALB/c mouse xenografted with human HeLa cells assessed as body weight at 25 mg/kg, ig bid measured every 3 days (reference value: 21.2 +/- 1.5 g). It counts as organism-based. As to conditions: in vivo, po, 72 h. On the technique in general: Xenograft models place foreign cells or tissue in a host animal.
For data set [19], the system named is HeLa. Description: Antitumor activity against human HeLa cells xenografted in BALB/c mouse assessed as tumor growth inhibition at 25 mg/kg, ig bid measured every 3 days relative to control. Format: functional. As to conditions: po, 72 h, read-out: TGI.
The nature of data set [20]: Toxicity in BALB/c mouse xenografted with human HeLa cells assessed as body weight at 50 mg/kg, ig bid measured every 3 days (reference value: 21.2 +/- 1.5 g). It counts as organism-based. As to conditions: in vivo, po, 72 h.
For data set [21], the system named is HeLa. Description: Antitumor activity against human HeLa cells xenografted in BALB/c mouse assessed as tumor growth inhibition at 50 mg/kg, ig bid measured every 3 days relative to control. It counts as functional. As to conditions: po, 72 h, read-out: TGI.
Data set [22] has as its system HeLa. Description: Inhibition of protein synthesis in human HeLa cells assessed as decrease in puromycin-incorporated neo-synthesized proteins preincubated for 2 hrs followed by puromycin addition and measured after 10 mins by chemiluminescence assay. It counts as functional, cell-based. Summed up: as §2

Molecules are shown by their SMILES. Values after ≈ are worked out from the molar mass of the structure shown. Active and inactive are the calls of the source. No cut-off for these calls is given here.

In general, MIC refers to the least concentration at which growth counts as inhibited. High values mean weaker potency, low ones greater potency. A word on the CC50: it is the concentration at which the toxic effect on the cells reaches its halfway point. The term IC50 denotes the concentration that gives 50% inhibition.

`CC(=O)O[C@H]1C[C@@]2(C)[C@@H](C[C@@H](O)[C@H]3[C@@]4(C)CC[C@@H](OC(=O)CN)[C@@H](C)[C@@H]4CC[C@@]32C)/C1=C(\CCC=C(C)C)C(=O)OCc1ccccc1`: the viability at 5 µM in the data set with U-87 MG [1] is 41%; with HeLa [2], 96%; in [4], 28%; with MKN-45 [7], 93%. For the same molecule, the viability at 1.5 µM in the data set on HeLa [3] is 100%; in data set [5] it was 97%; in the data set on U-87 MG [6], 94%; with MKN-45 [8], 95%. This molecule also displayed an MIC in the data set on Staphylococcus aureus of more than 32 µg/mL. Also, in [9], the CC50 at 72 h worked out at 10.8 µg/mL (≈ 16.3 µM).

With `CC(=O)O[C@H]1C[C@@]2(C)[C@@H](C[C@@H](O)[C@H]3[C@@]4(C)CC[C@@H](OC(=O)c5ccccc5C(=O)O)[C@@H](C)[C@@H]4CC[C@@]32C)/C1=C(\CCC=C(C)C)C(=O)OCc1ccccc1`, the viability at 5 µM in the data set on U-87 MG [1] worked out at 85%; in the data set on HeLa [2] it was 68%; in data set [4], 81%; with MKN-45 [7], 76%. For the same molecule, the viability at 1.5 µM in the data set on HeLa [3] came out at 89%; in [5], 78%; with U-87 MG [6] it was 81%; in the data set on MKN-45 [8], 78%. In the data set with Staphylococcus aureus, this molecule returned a minimal inhibitory concentration (MIC) of 32 µg/mL (≈ 42.4 µM). In [9], the CC50 at 72 h came to 20.6 µg/mL (≈ 27.3 µM).

As to `CC(=O)O[C@H]1C[C@@]2(C)[C@@H](C[C@@H](O)[C@H]3[C@@]4(C)CC[C@@H](OC(=O)C(C)N)[C@@H](C)[C@@H]4CC[C@@]32C)/C1=C(\CCC=C(C)C)C(=O)OCc1ccccc1` (some centres not stated), the viability at 5 µM with U-87 MG [1] was 33%; in the data set on HeLa [2], 23%; in data set [4] it was 15%; in the data set with MKN-45 [7], 91%. Also, the viability at 1.5 µM in the data set on HeLa [3] is 102%; in data set [5] it was 95%; in the data set on U-87 MG [6], 95%; in the data set on MKN-45 [8] it was 96%.

Take `CC(=O)O[C@H]1C[C@@]2(C)[C@@H](C[C@@H](O)[C@H]3[C@@]4(C)CC[C@@H](O)[C@@H](C)[C@@H]4CC[C@@]32C)/C1=C(\CCC=C(C)C)C(=O)O` [FUSIDIC ACID]: the viability at 5 µM in the data set on U-87 MG [1] was determined as 87%; with HeLa [2], 73%; in data set [4] it was 67%; in the data set with MKN-45 [7] it was 83%. The viability at 1.5 µM in the data set with HeLa [3] turned out to be 70%; in data set [5] it was 71%; in the data set with U-87 MG [6] it was 92%; in the data set on MKN-45 [8] it was 80%. Besides, the half-maximal inhibitory concentration (IC50) (in data set [10]; in the data set on MKN-45 [12]; in the data set with HeLa [13]; in [14]; in the data set with U-87 MG [17]) was more than 100 µM in each case. Besides, the result with HeLa [11] and with HeLa [16] was inactive. In the data set with HeLa [15], the inhibition entry was “inactive”. In the data set with Staphylococcus aureus, this molecule had an MIC not above 0.25 µg/mL. In data set [9], the 50% cytotoxic concentration (CC50) at 72 h was more than 32 µg/mL.

As to `CC(=O)O[C@H]1C[C@@]2(C)[C@@H](C[C@@H](O)[C@H]3[C@@]4(C)CC[C@@H](OC(=O)c5ccccc5C(=O)n5ccnc5)[C@@H](C)[C@@H]4CC[C@@]32C)/C1=C(\CCC=C(C)C)C(=O)OCc1ccccc1`, the viability at 5 µM in the data set on U-87 MG [1] came out at 77%; with HeLa [2] it was 63%; in [4] it was 69%; in the data set with MKN-45 [7], 92%. For the same molecule, the viability at 1.5 µM was 84% in the data set on HeLa [3], 81% in data set [5], 85% with U-87 MG [6] and 103% in the data set with MKN-45 [8].

`CC(=O)O[C@H]1C[C@@]2(C)[C@@H](C[C@@H](O)[C@H]3[C@@]4(C)CC[C@@H](OC(=O)CCN)[C@@H](C)[C@@H]4CC[C@@]32C)/C1=C(\CCC=C(C)C)C(=O)OCc1ccccc1`: the viability at 5 µM in the data set on U-87 MG [1] is 9%; with HeLa [2], 13%; in [4] it was 12%; with MKN-45 [7], 5%. The viability at 1.5 µM in the data set with HeLa [3] was determined as 32%; in data set [5] it was 14%; in the data set on U-87 MG [6], 10%; with MKN-45 [8] it was 23%. Besides, the IC50 stood at 3.18 µM in data set [10]; 1.28 µM with MKN-45 [12]; 3.57 µM in the data set with HeLa [13]; 1.26 µM in [14]; 2.4 µM in the data set on U-87 MG [17]. Further, the result with HeLa [11] and with HeLa [16] was Active. The results for the Activity in data set [18] and in data set [20] were 20.4 g and 20.5 g, respectively. For the same molecule, the inhibition in vivo at 25 mg/kg in the data set with HeLa [19] turned out to be 35.4%. Moreover, in the data set on HeLa [21], the inhibition in vivo at 50 mg/kg is 45.5%. In addition, the inhibition entry in the data set on HeLa [22] is “Dose-dependent effect”.

As for `CC(=O)O[C@H]1C[C@@]2(C)[C@@H](C[C@@H](O)[C@H]3[C@@]4(C)CC[C@@H](OC(=O)CCCN)[C@@H](C)[C@@H]4CC[C@@]32C)/C1=C(\CCC=C(C)C)C(=O)OCc1ccccc1`, the viability at 5 µM stood at 9% in the data set with U-87 MG [1], 23% with HeLa [2], 13% in [4] and 6% in the data set with MKN-45 [7]. The viability at 1.5 µM in the data set with HeLa [3] stood at 101%; in data set [5], 98%; in the data set with U-87 MG [6] it was 10%; with MKN-45 [8], 90%.

These data come from ChEMBL document CHEMBL4325897, “Discovery, synthesis of novel fusidic acid derivatives possessed amino-terminal groups at the 3-hydroxyl position with anticancer activity” (Eur J Med Chem, 2019).
